Test results from ChEMBL document CHEMBL4396876, “Antisulfatase, Osteogenic, and Anticancer Activities of Steroid Sulfatase Inhibitor EO-33 in Mice” (J Med Chem, 2019).

Legend:
[1] = Plasma concentration in Balb/c mouse at 2 mg/kg, sc administered as single dose using MC/EtOH formulation measured after 3 hrs by LC-MS/MS analysis; format: ADME, organism-based
Summary of the method: (§1)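 Female Balb/c mice, fasted 8 h with free water, given a single dose in 0.1 mL vehicle: EO-33 dissolved in EtOH, then aqueous 0.4% methylcellulose added to a final 8% EtOH. Sacrificed under isoflurane at 1, 3, 7, 12 and 24 h (2–3 mice/group). Cardiac blood collected into K-EDTA and plasma stored at −80 °C. LC-MS/MS on 100 µL plasma. AUC0-24h taken from the five time points.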

[2] = Plasma concentration in Balb/c mouse at 10 mg/kg, sc administered as single dose using MC/EtOH formulation measured after 24 hrs by LC-MS/MS analysis; format: ADME, organism-based; summary of the method: as §1
[3] = Lipophilicity, log P of the compound; format: physicochemical; settings: octanol/water
[4] = Plasma concentration in Balb/c mouse at 30 mg/kg, sc administered as single dose using MC/EtOH formulation measured after 24 hrs by LC-MS/MS analysis; format: ADME, organism-based; summary of the method: as §1
[5] = system: Mus musculus; experiment: In vivo inhibition of STS in sc-dosed ovariectomized Balb/c mouse assessed as reduction in E1S-stimulated uterus weight administered twice daily starting from day 2 to day 10 using MC/EtOH formulation and E1S addition on day 5 to 10 measured on day 11; format: functional, organism-based
Summary of the method: (§2)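 Female Balb/c mice (15–20 g) ovariectomized under isoflurane, 5/group. Inhibitor given SC in 0.1 mL MC:EtOH (92:8) on days 2–10. E1S (2 µg/mouse, BID) or E1 (0.06 µg/mouse, ID) given SC on days 5–10. Vehicle controls included. Uterus dissected and weighed on day 11. Means ± SEM.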

[6] = Plasma concentration in Balb/c mouse at 10 mg/kg, sc administered as single dose using MC/EtOH formulation measured after 12 hrs by LC-MS/MS analysis; format: ADME, organism-based; summary of the method: as §1
[7] = Toxicity in nu/nu Br athymic mouse xenografted with human […]-stimulated MCF7 cells assessed as effect on liver at 30 mg/kg, sc administered 6 days per week for […] using MC/EtOH formulation measured 3 hrs post-last dose by necropsy analysis; format: organism-based; settings: in vivo
Summary of the method: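 MCF-7 cells (grown in DME-F12 with 5% FBS and 1 nM estradiol) inoculated SC at 4.1 x 10^6 cells in 30% Matrigel into both flanks of bilaterally ovariectomized nude mice, three days after surgery; E2S 50 µg/mouse SC three times weekly. Test agent SC 6 days/week in 0.1 mL MC:EtOH (92:8) for 28 days; vehicle-only controls. Mice weighed and killed 3 h after last dose; livers removed.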

[8] = system: Mus musculus; experiment: In vivo inhibition of STS in ovariectomized Balb/c mouse assessed as reduction in E1S-stimulated uterus weight at 30 mg/kg, sc administered once daily starting from day 2 to day 10 using MC/EtOH formulation and E1S addition on day 5 to 10 measured on day 11 relative to control; format: functional; summary of the method: as §2
[9] = Plasma concentration in Balb/c mouse at 30 mg/kg, sc administered as single dose using MC/EtOH formulation measured after 7 hrs by LC-MS/MS analysis; format: ADME, organism-based; summary of the method: as §1
[10] = Plasma concentration in Balb/c mouse at 30 mg/kg, po administered via gavage as single dose using MC/EtOH formulation measured after 12 hrs by LC-MS/MS analysis; format: ADME, organism-based; summary of the method: as §1
[11] = AUC (0 to 24 hrs) in Balb/c mouse assessed as (4-(((furan-2-ylmethyl)((5-methylthiophen-2-yl)methyl)amino)methyl)phenyl)(7-hydroxy-3,4-dihydroisoquinolin-2(1H)-yl)methanone level at 30 mg/kg, sc administered as single dose using MC/EtOH formulation by LC-MS/MS analysis; format: ADME, organism-based; design: time < 24 hr, dose 30 mg/kg, route subcutaneous; settings: in vivo
[12] = Plasma concentration in Balb/c mouse at 30 mg/kg, po administered via gavage as single dose using MC/EtOH formulation measured after 7 hrs by LC-MS/MS analysis; format: ADME, organism-based; summary of the method: as §1
[13] = Plasma concentration in Balb/c mouse at 2 mg/kg, sc administered as single dose using MC/EtOH formulation measured after 7 hrs by LC-MS/MS analysis; format: ADME, organism-based; summary of the method: as §1
[14] = AUC (0 to 24 hrs) in Balb/c mouse assessed as (4-(((furan-2-ylmethyl)((5-methylthiophen-2-yl)methyl)amino)methyl)phenyl)(7-hydroxy-3,4-dihydroisoquinolin-2(1H)-yl)methanone level at 30 mg/kg, po administered via gavage as single dose using MC/EtOH formulation by LC-MS/MS analysis; format: ADME, organism-based; design: dose 30 mg/kg, time < 24 hr, route oral; settings: in vivo
[15] = system: Mus musculus; experiment: Anti-estrogenic activity in ovariectomized Balb/c mouse assessed as reversal of E1-induced estrogenic effect at 30 mg/kg, sc administered once daily starting from day 2 to day 10 using MC/EtOH formulation and E1 addition on day 5 to 10 measured on day 11; format: organism-based; settings: in vivo; summary of the method: as §2
[16] = system: Mus musculus; experiment: Ex vivo inhibition of STS in ovariectomized Balb/c mouse liver homogenates assessed as reduction in transformation of [3H]-E1S into [3H]-E1 at 30 mg/kg, sc administered twice daily starting from day 2 to day 10 using MC/EtOH formulation and E1S addition on day 5 to 10 measured on day 11 by liquid scintillation counting method relative to control; format: functional
Summary of the method: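 Livers collected on day 11 from the OVX Balb/c uterotrophic protocol and homogenized in cold pH 7.4 phosphate buffer with protease inhibitors. 2000 g supernatant, 100 or 500 µg protein, incubated with [3H]-E1S/E1S (final 1 µM) in PBS for 2 h at 37 °C. Xylene extraction, then scintillation counting of both phases. Result given as % E1 formed. Triplicate.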

[17] = system: Mus musculus; experiment: In vivo inhibition of STS in ovariectomized Balb/c mouse assessed as reduction in E1S-stimulated uterus weight at 15 mg/kg, sc administered twice daily starting from day 2 to day 10 using MC/EtOH formulation and E1S addition on day 5 to 10 measured on day 11 relative to control; format: functional; summary of the method: as §2
[18] = system: Mus musculus; experiment: In vivo inhibition of STS in ovariectomized Balb/c mouse assessed as reduction in E1S-stimulated uterus weight at 30 mg/kg, sc administered twice daily starting from day 2 to day 10 using MC/EtOH formulation and E1S addition on day 5 to 10 measured on day 11 relative to control; format: functional; summary of the method: as §2
[19] = Plasma concentration in Balb/c mouse at 10 mg/kg, sc administered as single dose using MC/EtOH formulation measured after 3 hrs by LC-MS/MS analysis; format: ADME, organism-based; summary of the method: as §1
[20] = Plasma concentration in Balb/c mouse at 30 mg/kg, po administered via gavage as single dose using SO/DMSO formulation measured after 7 hrs by LC-MS/MS analysis; format: ADME, organism-based
Summary of the method: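 Female Balb/c mice, fasted 8 h, given a single dose in 0.1 mL of PG or sunflower oil holding a final 8% DMSO. Sacrificed under isoflurane at 7 h (2–3 mice/group). Cardiac blood collected into K-EDTA and plasma analysed by LC-MS/MS.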

[21] = Plasma concentration in Balb/c mouse at 2 mg/kg, sc administered as single dose using MC/EtOH formulation measured after 12 hrs by LC-MS/MS analysis; format: ADME, organism-based; summary of the method: as §1
[22] = AUC (0 to 24 hrs) in Balb/c mouse at 10 mg/kg, sc administered as single dose using MC/EtOH formulation by LC-MS/MS analysis; format: ADME, organism-based; design: dose 10 mg/kg, time < 24 hr, route subcutaneous; settings: in vivo; summary of the method: as §1
[23] = Plasma concentration in Balb/c mouse at 30 mg/kg, sc administered as single dose using MC/EtOH formulation measured after 12 hrs by LC-MS/MS analysis; format: ADME, organism-based; summary of the method: as §1

concentration at 3 h [1]: 33 ng/mL
concentration at 24 h [2]: 2 ng/mL
logP [3]: 4.02
concentration at 24 h [4]: 13 ng/mL
concentration at 12 h [6]: 4 ng/mL
concentration at 7 h [9]: 530 ng/mL
concentration at 12 h [10]: 3 ng/mL
AUC [11]: 269 ng·h/mL
concentration at 7 h [12]: 75 ng/mL
concentration at 7 h [13]: 1 ng/mL
AUC [14]: 10 ng·h/mL
concentration at 3 h [19]: 398 ng/mL
concentration at 7 h [20]: 49 ng/mL
concentration at 12 h [21]: 1 ng/mL
AUC(0-t) at 24 h [22]: 5200 ng·h/mL
concentration at 12 h [23]: 64 ng/mL
Compound: Cc1ccc(CN(Cc2ccc(C(=O)N3CCc4ccc(OS(N)(=O)=O)cc4C3)cc2)Cc2ccco2)s1
inhibition [5]: Dose-dependent effect
Activity [7]: Non-Toxic
inhibition in vivo at 30 mg/kg [8]: 42%
Activity [15]: Non-Toxic
inhibition in vivo at 30 mg/kg [16]: 81%
inhibition in vivo at 15 mg/kg [17]: 49%
inhibition in vivo at 30 mg/kg [18]: 69%
